Legend:
[1] = target: T1, Alpha-1B adrenergic receptor (Rattus norvegicus, UniProt P15823); experiment: Antagonist activity at alpha1B-adrenoceptor in Wistar rat spleen assessed as inhibition of phenylphrine-induced contractions measured after 30 mins in presence of (+/-)-propranolol hydrochloride; conditions: 0.5 h
T1 sequence (P15823 whole entry): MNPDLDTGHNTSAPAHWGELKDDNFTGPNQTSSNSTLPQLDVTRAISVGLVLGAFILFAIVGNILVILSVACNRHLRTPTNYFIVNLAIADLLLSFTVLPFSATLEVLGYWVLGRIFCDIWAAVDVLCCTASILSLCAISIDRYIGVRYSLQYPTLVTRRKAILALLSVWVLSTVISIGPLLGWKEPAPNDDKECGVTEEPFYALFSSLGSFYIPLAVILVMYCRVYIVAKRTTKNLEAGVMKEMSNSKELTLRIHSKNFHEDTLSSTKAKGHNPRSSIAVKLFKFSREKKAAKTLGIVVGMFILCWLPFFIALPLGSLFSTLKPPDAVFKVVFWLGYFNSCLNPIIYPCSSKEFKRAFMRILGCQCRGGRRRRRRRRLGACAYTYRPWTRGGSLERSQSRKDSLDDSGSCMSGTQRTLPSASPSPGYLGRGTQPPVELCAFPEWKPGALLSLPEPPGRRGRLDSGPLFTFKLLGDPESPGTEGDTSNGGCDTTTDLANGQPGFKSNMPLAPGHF
In short: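 Male Wistar rat spleen strips in Krebs-type solution at 37 °C with (±)-propranolol 4 µM, under 1 g resting tension, equilibrated 2 h. Cumulative isometric phenylephrine curves at 30 min intervals; first discarded, second used as control, then a curve after 30 min antagonist incubation. pKB = log(DR-1) - log[B] from ED50 ratio. Mean ± SE, 4-5 experiments.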

[2] = target: T2, Alpha-1A adrenergic receptor (Homo sapiens, UniProt P35348); experiment: Displacement of [3H]prazosin from human alpha1A-adrenoceptor expressed in CHO cell membranes measured after 30 mins
T2 sequence (P35348 whole entry): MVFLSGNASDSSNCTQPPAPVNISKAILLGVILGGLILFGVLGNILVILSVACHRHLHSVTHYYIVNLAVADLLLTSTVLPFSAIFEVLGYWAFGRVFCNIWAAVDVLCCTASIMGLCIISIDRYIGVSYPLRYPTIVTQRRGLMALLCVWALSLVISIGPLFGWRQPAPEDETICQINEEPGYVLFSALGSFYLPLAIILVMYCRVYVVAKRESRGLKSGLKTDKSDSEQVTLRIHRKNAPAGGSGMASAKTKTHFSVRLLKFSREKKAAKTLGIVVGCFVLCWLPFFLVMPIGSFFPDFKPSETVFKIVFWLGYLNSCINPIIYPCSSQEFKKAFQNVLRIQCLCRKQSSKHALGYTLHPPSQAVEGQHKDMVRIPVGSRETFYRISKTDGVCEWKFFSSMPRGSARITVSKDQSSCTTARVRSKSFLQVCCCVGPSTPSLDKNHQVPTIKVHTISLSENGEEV
In short: (§1)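 Membranes (30 µg protein) from stably transfected CHO cells, each expressing one human α1 subtype, incubated 30 min at 25 °C in 50 mM Tris-HCl pH 7.4 with 0.1-0.4 nM [3H]prazosin and competitor 1 pM-10 µM. Nonspecific binding defined with 10 µM phentolamine. Filtration over PEI-treated filters. Ki from IC50 via Cheng-Prusoff; 2-3 experiments in triplicate.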

[3] = target: T3, Alpha-1D adrenergic receptor (Homo sapiens, UniProt P25100); experiment: Displacement of [3H]prazosin from human alpha1D-adrenoceptor expressed in CHO cell membranes measured after 30 mins; in short: as §1
T3 sequence (P25100 whole entry): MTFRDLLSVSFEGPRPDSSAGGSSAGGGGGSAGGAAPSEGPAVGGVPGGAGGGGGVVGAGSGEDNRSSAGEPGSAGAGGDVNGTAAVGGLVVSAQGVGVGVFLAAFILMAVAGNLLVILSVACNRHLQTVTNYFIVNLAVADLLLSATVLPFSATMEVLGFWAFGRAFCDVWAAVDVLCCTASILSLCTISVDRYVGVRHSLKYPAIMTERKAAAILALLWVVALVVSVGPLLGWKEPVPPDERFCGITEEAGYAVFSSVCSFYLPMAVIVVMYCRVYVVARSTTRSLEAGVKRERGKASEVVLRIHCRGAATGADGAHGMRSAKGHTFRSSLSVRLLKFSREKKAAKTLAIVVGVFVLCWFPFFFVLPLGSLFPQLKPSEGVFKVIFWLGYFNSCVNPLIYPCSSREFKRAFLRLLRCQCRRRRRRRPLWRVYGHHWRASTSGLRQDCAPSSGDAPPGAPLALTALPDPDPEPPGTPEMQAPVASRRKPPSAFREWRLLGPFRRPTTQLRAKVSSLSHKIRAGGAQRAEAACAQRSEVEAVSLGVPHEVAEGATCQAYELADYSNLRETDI

[4] = target: T4, Alpha-1D adrenergic receptor (Rattus norvegicus) (UniProt P23944); experiment: Antagonist activity at alpha1D-adrenoceptor in Wistar rat thoracic aorta assessed as inhibition of (-)-NE-induced contractions preincubated for 60 mins before (-)-NE challenge measured after 1 hr in presence of normetanephrine hydrochloride and (+/-)-propranolol hydrochloride
T4 sequence (whole entry): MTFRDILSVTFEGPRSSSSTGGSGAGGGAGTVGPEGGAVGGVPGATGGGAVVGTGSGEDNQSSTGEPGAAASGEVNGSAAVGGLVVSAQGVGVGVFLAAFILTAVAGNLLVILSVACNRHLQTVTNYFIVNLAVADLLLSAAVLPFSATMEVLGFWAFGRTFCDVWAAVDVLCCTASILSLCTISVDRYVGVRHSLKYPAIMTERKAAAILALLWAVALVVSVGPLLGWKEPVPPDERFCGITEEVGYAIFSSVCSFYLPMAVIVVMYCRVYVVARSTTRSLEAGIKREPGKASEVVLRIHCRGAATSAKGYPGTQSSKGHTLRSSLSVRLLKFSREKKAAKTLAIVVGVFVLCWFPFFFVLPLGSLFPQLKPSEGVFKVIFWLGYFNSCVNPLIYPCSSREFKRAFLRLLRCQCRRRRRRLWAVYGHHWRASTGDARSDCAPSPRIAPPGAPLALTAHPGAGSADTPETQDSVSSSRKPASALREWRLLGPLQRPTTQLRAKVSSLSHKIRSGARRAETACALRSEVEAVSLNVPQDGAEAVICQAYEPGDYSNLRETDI
In short: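 Male Wistar rat thoracic aorta strips, endothelium rubbed off and checked by loss of 100 µM acetylcholine relaxation after 1 µM (-)-NE contraction. Krebs solution, 1 g tension, at least 2 h equilibration. Isometric cumulative (-)-NE curves at 1 h intervals; third used as control, fourth after 60 min antagonist. pKB from the ED50 dose ratio. Mean ± SE, 4-5 experiments.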

[5] = target: T5, Alpha-1B adrenergic receptor (Homo sapiens, UniProt P35368); experiment: Displacement of [3H]prazosin from human alpha1B-adrenoceptor expressed in CHO cell membranes measured after 30 mins; in short: as §1
T5 sequence (P35368 whole entry): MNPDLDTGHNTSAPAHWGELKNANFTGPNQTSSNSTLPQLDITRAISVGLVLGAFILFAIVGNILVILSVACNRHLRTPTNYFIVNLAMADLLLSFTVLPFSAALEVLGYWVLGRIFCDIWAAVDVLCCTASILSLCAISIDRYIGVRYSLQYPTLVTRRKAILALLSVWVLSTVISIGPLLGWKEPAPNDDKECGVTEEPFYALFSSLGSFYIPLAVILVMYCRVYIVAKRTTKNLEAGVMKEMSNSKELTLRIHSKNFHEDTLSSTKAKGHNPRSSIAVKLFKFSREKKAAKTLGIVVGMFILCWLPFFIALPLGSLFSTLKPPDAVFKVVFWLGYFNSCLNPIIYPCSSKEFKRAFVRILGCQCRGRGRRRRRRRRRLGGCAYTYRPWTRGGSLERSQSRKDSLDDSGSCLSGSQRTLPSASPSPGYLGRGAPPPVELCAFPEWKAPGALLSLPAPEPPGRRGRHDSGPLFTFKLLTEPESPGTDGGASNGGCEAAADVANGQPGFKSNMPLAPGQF

[6] = target: T6, Alpha-1A adrenergic receptor (Rattus norvegicus) (UniProt P43140); experiment: Antagonist activity at alpha1A-adrenoceptor in Wistar rat prostatic vas deference assessed as inhibition of (-)-NE-induced contractions preincubated for 60 mins before (-)-NE challenge measured after 45 mins
T6 sequence (whole entry): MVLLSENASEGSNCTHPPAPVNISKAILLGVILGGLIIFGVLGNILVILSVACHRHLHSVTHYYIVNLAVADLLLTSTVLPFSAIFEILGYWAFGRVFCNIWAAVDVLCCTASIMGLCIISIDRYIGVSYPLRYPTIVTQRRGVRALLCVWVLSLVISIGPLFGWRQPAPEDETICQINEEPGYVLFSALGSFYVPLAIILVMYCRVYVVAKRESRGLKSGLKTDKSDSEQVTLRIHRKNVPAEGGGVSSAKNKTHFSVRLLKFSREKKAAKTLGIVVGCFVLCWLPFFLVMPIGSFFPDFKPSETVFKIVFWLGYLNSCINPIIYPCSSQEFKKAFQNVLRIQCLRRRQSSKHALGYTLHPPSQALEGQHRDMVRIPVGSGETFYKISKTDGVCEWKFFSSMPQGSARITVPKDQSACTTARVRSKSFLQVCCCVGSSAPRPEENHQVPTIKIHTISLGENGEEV
In short: (§2)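 Male Wistar rats (275-300 g); prostatic vas deferens segments (2 cm) under 0.35 g tension at 37 °C in Tyrode with cocaine, aerated 5% CO2/95% O2. Tissue primed twice with 10 µM (-)-NE, then a cumulative isotonic (-)-NE curve. Antagonist equilibrated 60 min before a repeat curve. Line 1 gives pKB = log(DR-1) - log[B] at one or two concentrations; line 4 gives pA2 from Schild plot, slope constrained to -1. Mean ± SE, 4-5 experiments.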

[7] = target: T7, Alpha-1A adrenergic receptor (Rattus norvegicus, UniProt P43140); experiment: Competitive antagonist activity at alpha1A-adrenoceptor in Wistar rat prostatic vas deference assessed as inhibition of (-)-NE-induced contractions preincubated for 60 mins before (-)-NE challenge measured after 45 mins by Schild plot analysis; conditions: read-out: pA2 (converted); in short: as §2
T7 sequence (P43140 whole entry): T6 sequence (whole entry)

Structure (SMILES)	pKb [1]	Ki [2]	Ki [3]	pKb [4]	Ki [5]	pKb [6]	Kb [7]
CCOc1ccccc1N1CCN(CCc2cccc(OC)c2)CC1	8.13	2.95 nM	2.57 nM	8.11	25.1 nM	8.39	–
COc1ccc(CCN2CCN(c3ccccc3OC(C)C)CC2)cc1	–	2.24 nM	3.09 nM	–	14.8 nM	–	–
COc1ccc(CCN2CCN(c3ccccc3OC(C)C)CC2)cc1OC	8.74	2 nM	1.35 nM	9.12	10.5 nM	9.55	–
CCOc1ccccc1N1CCN(CCc2ccc(OC)cc2)CC1	7.91	1.12 nM	1.35 nM	8.23	10.2 nM	8.89	–
CCOc1ccccc1N1CCN(CCc2ccc3c(c2)OCO3)CC1	8.85	1.12 nM	1.51 nM	8.84	5.37 nM	9.09	–
COc1cccc(CCN2CCN(c3ccccc3OC(C)C)CC2)c1	8.92	2.75 nM	1.32 nM	9.46	13.8 nM	8.87	–
CC(C)Oc1ccccc1N1CCN(CCc2ccc3c(c2)OCO3)CC1	8.03	0.389 nM	1.74 nM	8.33	12.9 nM	8.27	4.17 nM
CCOc1ccccc1N1CCN(CCc2ccc(OC)c(OC)c2)CC1	8.89	2.09 nM	0.603 nM	8.79	15.8 nM	9.1	–
COc1ccccc1N1CCN(CCc2ccccc2)CC1	7.82	31.6 nM	16.6 nM	8.5	91.2 nM	7.76	–
CC(C)Oc1ccccc1N1CCN(CCc2ccccc2)CC1	7.94	5.01 nM	4.57 nM	8.59	77.6 nM	8.29	–
COc1ccccc1N1CCN(CCc2ccc3c(c2)OCO3)CC1	8.11	3.47 nM	1.26 nM	8.57	5.25 nM	8.47	–
